Measurements taken from publication PMC3220788 (The Journal of steroid biochemistry and molecular biology, 2011).
Like-named read-outs stand apart in the source and are kept apart here.

How the values were obtained:
ERα/β = ERα/β (Homo sapiens, UniProt P03372); assay: ERE-GFP reporter activation/inhibition assay in MCF-7 cells; assay type: cell-based; conditions: for inhibition of E2-induced ERE response: 1 nM E2
ERα [1] = assay type: binding
Method in brief: (§1)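 COS7 cells are transiently transfected (Lipofectamine2000) with ERα-GFP or ERβ-GFP and serum-starved 24 h. About 5×10⁴ cells are incubated 20 min with test compound, then an equal volume of 20 nM E2-Alexa633 in saponin permeabilization buffer is added. After 10 min at RT, cells are washed in PBS/2% BSA and read by high-throughput flow cytometry.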

ERβ [2] = assay type: binding
Method in brief: as §1

ERα [3] = conditions: cited from earlier work
ERβ [4] = conditions: high concentrations (≥10 µM); cited from earlier work
ERα or ERβ = conditions: ERα- or ERβ-expressing cells; cited from earlier work
COS7 cells = assay: PI3K activation; assay type: cell-based; conditions: 10 µM, COS7 lacking ERα, ERβ and GPER
Method in brief: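 COS7 cells carry no endogenous ERα, ERβ or GPER. They are transfected with PH-mRFP1 alone (¼ the recommended amount, Lipofectamine2000), grown on coverslips and serum-starved 24 h in phenol red-free RPMI. Cells are stimulated with compounds at 10 µM, fixed in 2% PFA, and scored by confocal microscopy for nuclear translocation of the PIP3 reporter.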

ERα [5] = assay: PI3K activation; assay type: cell-based; conditions: COS7 ERα-GFP
GPER [6] = target: T1, GPER (Homo sapiens, UniProt Q99527); assay: Intracellular calcium mobilization in SKBr3 cells; assay type: cell-based
T1 sequence (Q99527 whole entry, species assumed): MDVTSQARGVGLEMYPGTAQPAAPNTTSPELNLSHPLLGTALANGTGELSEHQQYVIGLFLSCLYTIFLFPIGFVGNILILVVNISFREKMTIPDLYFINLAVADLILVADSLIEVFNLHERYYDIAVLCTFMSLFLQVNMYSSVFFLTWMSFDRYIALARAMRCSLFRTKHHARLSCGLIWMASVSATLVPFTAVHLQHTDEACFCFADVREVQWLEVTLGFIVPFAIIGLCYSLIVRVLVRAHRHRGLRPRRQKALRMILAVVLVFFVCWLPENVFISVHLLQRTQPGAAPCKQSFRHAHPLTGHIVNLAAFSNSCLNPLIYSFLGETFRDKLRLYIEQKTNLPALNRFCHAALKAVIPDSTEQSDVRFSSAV
Method in brief: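 SKBr3 cells are loaded with 3 µM indo1-AM and 0.05% pluronic acid in HBSS for 1 h at RT, washed, and assayed at 2×10⁶ cells/mL. Calcium is read ratiometrically (ex 340 nm, em 400/490 nm) at 37°C with stirring. […] Responses are normalized to agonist plus DMSO vehicle, and IC50 is taken from the dose-response curve.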

[7] = tested on: endogenous purinergic receptors; assay: Calcium mobilization by ATP in SKBr3 cells; assay type: cell-based; conditions: 10 µM G36, SKBr3
Method in brief: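 SKBr3 cells are loaded with 3 µM indo1-AM and 0.05% pluronic acid in HBSS for 1 h at RT, washed, and assayed at 2×10⁶ cells/mL. Calcium is read ratiometrically (ex 340/em 400/490 nm) at 37°C in a stirred spectrofluorometer. Cells are pretreated with 10 µM test compound, then given 1 µM ATP to engage endogenous purinergic receptors.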

GPER [8] = target: T1, GPER; assay: PI3K activation; assay type: cell-based; conditions: COS7 GPER-GFP, 1 µM G36 preincubated 20 min
Method in brief: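 COS7 cells are cotransfected (Lipofectamine2000) with GPER-GFP and PH-mRFP1, the latter at ¼ the recommended amount. […] Cells are fixed in 2% PFA and imaged by confocal microscopy for PH-mRFP1 nuclear translocation as the PI3K read-out.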

GPER [9] = target: T1, GPER; assay: ERK activation; assay type: cell-based
uterine epithelia = assay: Mouse uterine estrogenicity assay; assay type: in vivo; conditions: s.c., 18 hr
[10] = entire range of concentrations tested

Chain of ERα/β (P03372 whole entry): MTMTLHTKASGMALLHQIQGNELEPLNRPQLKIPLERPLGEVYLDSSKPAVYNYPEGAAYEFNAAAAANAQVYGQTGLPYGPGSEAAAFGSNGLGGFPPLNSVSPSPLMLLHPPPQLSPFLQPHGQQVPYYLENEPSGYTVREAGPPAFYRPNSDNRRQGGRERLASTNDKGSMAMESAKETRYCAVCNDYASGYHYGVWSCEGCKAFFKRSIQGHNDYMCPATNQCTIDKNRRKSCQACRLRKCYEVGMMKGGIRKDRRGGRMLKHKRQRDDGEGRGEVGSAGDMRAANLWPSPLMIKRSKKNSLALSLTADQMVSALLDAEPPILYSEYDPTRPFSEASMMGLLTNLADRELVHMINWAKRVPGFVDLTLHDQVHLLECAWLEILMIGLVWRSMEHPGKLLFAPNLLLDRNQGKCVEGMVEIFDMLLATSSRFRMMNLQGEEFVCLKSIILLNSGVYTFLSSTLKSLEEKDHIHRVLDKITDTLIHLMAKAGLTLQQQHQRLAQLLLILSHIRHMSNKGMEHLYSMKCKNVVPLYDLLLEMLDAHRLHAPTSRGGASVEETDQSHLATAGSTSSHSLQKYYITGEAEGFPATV

Structure (SMILES): Brc1cc2c(cc1[C@@H]1Nc3ccccc3[C@@H]3C=CC[C@@H]31)OCO2 [G15]
- inhibition of E2-induced ERE response (ERα/β; 1 µM compound): no significant effect
- ERE reporter activity compared to maximal E2 response (ERα/β; 1 µM, Fig. 5): ~ 15%
- inhibition of E2-induced ERE response (ERα/β; 10 µM compound): ~ 30%
- inhibitory effects on estrogen-induced transcription (ERα/β; E2 at 10 nM (data not shown)): absent
- ERE activation (ERα/β; concentrations 1–10 µM, Fig. 2): 15–20%
- activation of the ERE reporter (of E2 response) (ERα/β; high doses (≥1 µM), 24 h, MCF-7 ERE-GFP): ≤ 20%
- binding to ERα (competition of E2-Alexa633) (ERα [1]; highest concentration, 10 µM): weak but significant binding
- binding to ERβ (competition of E2-Alexa633) (ERβ [2]; highest concentration, 10 µM): weak but significant binding
- binding to ERα (ERα [3]; high concentrations (≥10 µM)): weak binding
- binding to ERβ (ERβ [4]): weak binding
- rapid signaling events via MAPK or PI3K pathways (ERα or ERβ): does not mediate rapid signaling events

Structure (SMILES): CC(=O)c1ccc2c(c1)C1C=CCC1C(c1cc3c(cc1Br)OCO3)N2 (stereo not drawn) [G-1]
- activation of PI3K (nuclear translocation of PH-RFP) (COS7 cells): no activation of PI3K
- ER binding competition (ERα [3]; 10 µM): unable to detect significant competition

Structure (SMILES): C[C@]12CC[C@@H]3c4ccc(O)cc4CC[C@H]3[C@@H]1CC[C@@H]2O [E2, 17β-estradiol, reference compound]
- activation of PI3K (nuclear translocation of PH-RFP) (COS7 cells): no activation of PI3K
- activation of PI3K (nuclear translocation of PH-RFP) (ERα [5]): activate PI3K

Structure (SMILES): CC(C)c1ccc2c(c1)C1C=CCC1C(c1cc3c(cc1Br)OCO3)N2 (stereo not drawn) [G36, 4-(6-Bromo-benzo[1,3]dioxol-5-yl)-8-isopropyl-3a,4,5,9b-tetrahydro-3H-cyclopenta[c]quinoline]
- inhibition at 10 µM (ERα/β; MCF7, read-out: inhibition of E2-induced ERE response): < 5%
- ERE response elicited (ERα/β; concentrations up to 1 µM): no significant ERE response
- antagonism of E2-mediated ERE response (ERα/β; concentrations up to 10 µM): no ability to antagonize
- binding to ERα (competition of E2-Alexa633) (ERα [1]; [10]): lacking detectable binding activity
- binding to ERβ (competition of E2-Alexa633) (ERβ [2]; [10]): lacking detectable binding activity
- effect on basal calcium level in cells (GPER [6]; 10 µM G36 alone, SKBr3): did not alter
- IC50 (GPER [6]; IC50, inhibition of E2-mediated calcium mobilization, SKBr3, E2 200 nM): 112 nM
- IC50 (GPER [6]; IC50, inhibition of G-1-mediated calcium mobilization, SKBr3, G-1 200 nM): 165 nM
- inhibition of calcium mobilization by 1 µM ATP [7]: no inhibition
- activation of PI3K (nuclear translocation of PH-RFP) (COS7 cells): no activation of PI3K
- inhibition of E2-mediated PI3K activation (ERα [5]; 1 µM G36 preincubated 20 min): did not inhibit
- inhibition of E2-induced PI3K activation (GPER [8]): effectively inhibited
- effect on E2-induced ERK activation (GPER [9]; SKBr3, E2 10 nM, 1 µM antagonist pre-incubated 15 min): significant decrease
- effect on EGF-induced ERK activation (GPER [9]; SKBr3, EGF 10 ng/mL, 1 µM antagonist): unchanged
- effect on G-1-induced ERK activation (GPER [9]; SKBr3, G-1 10 nM, 1 µM antagonist pre-incubated 15 min): significant decrease
- effect on proliferation compared to E2 treatment (uterine epithelia; G36 50 ug/kg with E2 10 ug/kg): significant decrease in proliferation
- effect on proliferative response to G-1 (uterine epithelia; G36 50 ug/kg with G-1 10 ug/kg): completely abrogated
- uterine epithelial proliferation (Ki-67 positivity), compound alone (uterine epithelia; ovariectomized C57Bl6 mice, E2 10 ug/kg, G-1 10 ug/kg, G36 50 ug/kg): no effect
